We go through six compounds from ChEMBL document CHEMBL1926661, “The arginine mimicking β-amino acid β³hPhe(3-H₂N-CH₂) as S1 ligand in cyclotheonamide-based β-tryptase inhibitors” (Bioorg Med Chem, 2011).

Data set [1] can be described thus: Inhibition of trypsin.
The target in the next data set is Prothrombin (Homo sapiens, UniProt P00734). The data set is described as follows: Inhibition of thrombin.
The species entered for the next data set is Homo sapiens. The experiment in a line: Selectivity ratio of Ki for Trypsin to Ki for human beta-tryptase.
Data set [2] is described as follows: Inhibition of human mast cell tryptase-beta using chromogenic substrate.
The next data set addresses Kallikrein-1 (Homo sapiens, UniProt P06870). The data set is described as follows: Inhibition of tissue kallikrein.
Data set [3] in a line: Metabolic stability in human serum assessed as compound remaining at 200 uM after 48 hrs by RP-HPLC analysis. The format is ADME, cell-free. The settings on record: read-out: Stability. A digest of the protocol:
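Compound at 200 μM incubated in undiluted human plasma or human serum at 37 °C for up to 48 h. At time points, samples were acidified with an equal volume of 0.1% TFA and centrifuged at 8000 × g for 10 min. Supernatants were analysed by C18 RP-HPLC using a linear H₂O/MeCN (0.1% TFA) gradient over 200 min to quantify remaining intact inhibitor.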

For a further data set, the target named is Plasma kallikrein (Homo sapiens, UniProt P03952). The experiment in a line: Inhibition of plasma kallikrein.
The next data set addresses Coagulation factor X (Homo sapiens, UniProt P00742). The data set is described as follows: Inhibition of factor 10a.
Data set [4] in a line: Inhibition of human beta-tryptase.
Data set [5] can be described thus: Inhibition of beta-tryptase.

pKi: −log10 of the molar value.

Chain of Plasma kallikrein (P03952 20-390 limits assumed): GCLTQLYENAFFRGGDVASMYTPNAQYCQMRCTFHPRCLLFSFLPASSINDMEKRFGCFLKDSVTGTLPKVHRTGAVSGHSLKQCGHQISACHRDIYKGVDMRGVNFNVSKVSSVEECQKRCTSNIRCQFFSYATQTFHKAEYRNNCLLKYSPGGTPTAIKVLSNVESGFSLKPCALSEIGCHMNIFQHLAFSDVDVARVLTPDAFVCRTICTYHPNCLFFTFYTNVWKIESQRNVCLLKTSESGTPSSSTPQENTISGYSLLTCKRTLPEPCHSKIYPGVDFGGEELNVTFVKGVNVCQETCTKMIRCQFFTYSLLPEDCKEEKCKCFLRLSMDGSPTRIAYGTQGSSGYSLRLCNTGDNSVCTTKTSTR
Chain of Plasma kallikrein (P03952 391-638 limits assumed): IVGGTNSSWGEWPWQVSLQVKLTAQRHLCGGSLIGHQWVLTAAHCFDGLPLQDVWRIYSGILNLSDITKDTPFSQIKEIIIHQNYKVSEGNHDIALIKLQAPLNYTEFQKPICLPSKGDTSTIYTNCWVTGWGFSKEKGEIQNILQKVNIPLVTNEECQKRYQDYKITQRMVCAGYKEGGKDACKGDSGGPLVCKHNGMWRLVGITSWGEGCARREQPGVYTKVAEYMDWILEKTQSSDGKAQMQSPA
Chain of Kallikrein-1 (P06870 whole entry): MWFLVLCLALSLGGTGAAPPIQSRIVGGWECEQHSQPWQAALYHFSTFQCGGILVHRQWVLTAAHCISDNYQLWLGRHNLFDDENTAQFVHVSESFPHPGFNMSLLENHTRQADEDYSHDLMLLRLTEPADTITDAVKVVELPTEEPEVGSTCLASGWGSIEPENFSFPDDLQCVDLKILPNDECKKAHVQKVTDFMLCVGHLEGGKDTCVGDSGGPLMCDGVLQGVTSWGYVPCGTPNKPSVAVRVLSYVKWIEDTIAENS
Chain of Coagulation factor X (P00742 41-179 limits assumed): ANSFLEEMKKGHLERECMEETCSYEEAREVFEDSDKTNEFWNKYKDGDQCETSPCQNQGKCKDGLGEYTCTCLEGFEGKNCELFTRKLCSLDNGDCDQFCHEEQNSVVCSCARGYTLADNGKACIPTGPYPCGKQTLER
Chain of Coagulation factor X (P00742 235-488 limits assumed): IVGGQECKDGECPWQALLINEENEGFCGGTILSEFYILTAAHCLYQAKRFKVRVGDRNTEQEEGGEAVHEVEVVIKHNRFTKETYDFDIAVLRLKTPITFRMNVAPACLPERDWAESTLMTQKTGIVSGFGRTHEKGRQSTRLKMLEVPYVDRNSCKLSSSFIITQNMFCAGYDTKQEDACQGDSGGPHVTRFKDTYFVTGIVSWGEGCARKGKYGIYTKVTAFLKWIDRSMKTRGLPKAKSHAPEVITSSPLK

For orientation: pKi means the Ki on a negative log10 scale, so that one unit is a factor of ten. Higher therefore signals a low Ki. For the compound `CC[C@H](C)[C@H]1NC(=O)C[C@H](Cc2cccc(CN)c2)NC(=O)[C@@H]2CCCN2C(=O)[C@@H](NC(C)=O)CNC(=O)/C=C/[C@H](Cc2ccc(O)cc2)NC1=O`, the pKi in [1] was 4.00; on Prothrombin it was 3.17; in [2], 6.22; on Kallikrein-1, 2.74; at Plasma kallikrein, 2.48; on Coagulation factor X, 3.51. Moreover, the Ratio Ki in the data set filed under Homo sapiens came to 170. In addition, the remaining at 48 h, 200 µM in data set [3] came to 95%.

Consider `CC[C@H](C)[C@H]1NC(=O)C[C@H](CCCNC(=N)N)NC(=O)[C@@H]2CCCN2C(=O)[C@@H](NC(C)=O)CNC(=O)/C=C/[C@H](Cc2ccc(O)cc2)NC1=O`, for which the pKi is 4.40 in [4] and 4.52 in data set [1]. Further, the Ratio Ki in the data set listed under Homo sapiens came to 0.8.

As for `CC[C@H](C)[C@H]1NC(=O)C[C@H](CCCNC(=N)N)NC(=O)[C@@H]2CCCN2C(=O)[C@@H](NC(=O)CCCCCN)CNC(=O)/C=C/[C@H](Cc2ccc(O)cc2)NC1=O`, the pKi in data set [4] is 8.15; in data set [1], 5.00. The Ratio Ki in the data set listed under Homo sapiens worked out at 1400.

As for `CC[C@H](C)[C@H]1NC(=O)C[C@H](CCCCN)NC(=O)[C@@H]2CCCN2C(=O)[C@@H](NC(C)=O)CNC(=O)/C=C/[C@H](Cc2ccc(O)cc2)NC1=O`, the pKi was 3.42 in data set [4] and 3.64 in data set [1]. Also, in the data set listed under Homo sapiens, the Ratio Ki stood at 0.6.

Regarding `CC[C@H](C)[C@H]1NC(=O)C[C@H](Cc2cccc(CN)c2)NC(=O)[C@@H]2CCCN2C(=O)[C@@H](NC(=O)CCCCCN)CNC(=O)/C=C/[C@H](Cc2ccc(O)cc2)NC1=O`, the negative-log Ki (pKi) in data set [1] was 4.30; on Prothrombin it was 3.48; in data set [2], 7.60; at Kallikrein-1, 2.89; on Plasma kallikrein, 2.70; at Coagulation factor X, 3.44. Moreover, the Ratio Ki in the data set filed under Homo sapiens amounted to 2000. The remaining at 48 h, 200 µM in [3] worked out at 81%.

For the compound `COC(=O)C(Cc1cccc(CN)c1)NC(C)=O` (racemic), the pKi in data set [5] is 4.85; in data set [1] it was 3.40.
